Calls of active or inactive are those of the source. The rule behind the calls is not given here.

In series [1] the target is T1, P2Y purinoceptor 12 (Homo sapiens, UniProt Q9H244). The series is described as follows: Binding affinity at human recombinant P2Y12 receptor expressed in CHO cells by radioligand binding assay. In kind it is cell-based. In short, it runs like this:
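Washed membranes from CHO cells transfected with synthetic human P2Y12 gene. Compounds as 7-point threefold dilutions, triplicate, 1 h at room temperature. Nonspecific binding defined with 300 nM 2-MeSADP. Filtered, washed with ice-cold Tris pH 7.4. Single-site fit; IC50 converted to Ki by Cheng–Prusoff, geometric mean of n≥2.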

For series [2], the target named is T1, P2Y purinoceptor 12. The series can be described thus: Binding affinity at human recombinant P2Y12 receptor expressed in CHO cells by radioligand binding assay in presence of 0.4% human serum albumin. The series is classed as cell-based. Put shortly: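 Membranes from CHO cells transfected with a synthetic human P2Y12 gene, with 0.4% human serum albumin added to the binding buffer (50 mM Tris, 100 mM NaCl, 1 mM EDTA). Seven-point threefold dilutions were run in triplicate, 1 h at room temperature, then filtered. Ki from IC50 by Cheng-Prusoff.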

A short description of series [3]: Selectivity for human P2Y12 receptor over P2Y13.
Series [4] in a line: Selectivity for human P2Y12 receptor over P2Y1.
The nature of series [5]: Clearance in Sprague-Dawley rat at 2 mg/kg, iv and 5 mg/kg, po. As to conditions: in vivo. The series is classed as ADME, organism-based.
The nature of series [6]: Volume of distribution at steady state in Sprague-Dawley rat at 2 mg/kg, iv and 5 mg/kg, po. In kind it is ADME, organism-based. As to conditions: in vivo, read-out: Vdss.
A further series deals with CYP2D6 (Homo sapiens, UniProt P10635). The series is described as follows: Inhibition of CYP2D6 at 3 uM after 30 mins. The series is classed as ADME. Put shortly:
(§1)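 Each CYP isoform assayed separately at a single 3 µM compound concentration in duplicate, with at least one isoform-specific positive control inhibitor. Incubation 30 min at 37 °C; end-point measurement gives percent inhibition.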

Series [7] relates to Liver microsomes. The series is described as follows: Metabolic stability in rat liver microsomes assessed as compound remaining. The series is classed as ADME, Microsome. Put shortly:
(§2)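 Compounds incubated 30 min with human or rat liver microsomes; percent of parent compound remaining measured.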
In general terms: Liver microsomes are vesicles of endoplasmic reticulum, rich in cytochrome P450 enzymes.

The target in another series is CYP2C9 (Homo sapiens, UniProt P11712). The series is described as follows: Inhibition of CYP2C9 at 3 uM after 30 mins. In kind it is ADME. Put shortly:
as §1

Series [8] has as its system Liver microsomes. The series can be described thus: Metabolic stability in human liver microsomes assessed as compound remaining. The series is classed as ADME, Microsome. Put shortly: as §2
For the next series, the target named is CYP3A4 (Homo sapiens, UniProt P08684). The series can be described thus: Inhibition of CYP3A4 at 3 uM after 30 mins. The series is classed as ADME. In short, it runs like this:
as §1

Another series has as its target hERG (KCNH2) (Homo sapiens, UniProt Q12809). The series is described as follows: Displacement of Cy3B-tagged N-desmethyl dofetilide from human ERG expressed in HEK cells at 10 uM after 120 mins. In kind it is cell-based, HEK293. The conditions noted are these: HEK cells that express human ERG, probe Cy3B-tagged N-desmethyl dofetilide. Put shortly: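 Fluorescence polarization competition assay with HEK-hERG membrane homogenates and Cy3B-tagged N-desmethyl dofetilide tracer. Compound tested at a single 10 µM concentration, 120 min incubation, end-point read for percent inhibition.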

In the next series the target is T2, CYP1A2 (Homo sapiens, UniProt P05177).
T2 sequence (P05177 whole entry): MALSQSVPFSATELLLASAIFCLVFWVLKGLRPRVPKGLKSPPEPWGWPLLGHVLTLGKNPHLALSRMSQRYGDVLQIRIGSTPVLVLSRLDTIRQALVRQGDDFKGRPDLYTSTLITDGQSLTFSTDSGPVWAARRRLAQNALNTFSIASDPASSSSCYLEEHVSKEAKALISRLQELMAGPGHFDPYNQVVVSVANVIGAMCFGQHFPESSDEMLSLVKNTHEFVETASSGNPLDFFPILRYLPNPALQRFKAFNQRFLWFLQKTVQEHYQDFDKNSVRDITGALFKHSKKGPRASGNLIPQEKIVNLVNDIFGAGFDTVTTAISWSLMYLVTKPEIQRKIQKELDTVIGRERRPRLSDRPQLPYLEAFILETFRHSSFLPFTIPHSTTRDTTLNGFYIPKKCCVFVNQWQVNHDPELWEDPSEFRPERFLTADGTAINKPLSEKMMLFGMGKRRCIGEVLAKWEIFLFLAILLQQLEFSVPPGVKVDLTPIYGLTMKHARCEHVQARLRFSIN
The series is described as follows: Inhibition of CYP1A2 at 3 uM after 30 mins. The series is classed as ADME. In short, it runs like this: as §1

The nature of series [9]: Effective half life in Sprague-Dawley rat at 2 mg/kg, iv and 5 mg/kg, po. The conditions noted are these: in vivo. The series is classed as ADME, organism-based.
Series [10] concerns the target T1, P2Y purinoceptor 12. The series is described as follows: Ratio of compound IC50 to AZD-6140 IC50 for P2Y12 receptor in human platelet rich plasma assessed as inhibition of ADP-induced platelet aggregation by light transmission aggregometry. Put shortly: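 Human platelet-rich plasma was pre-incubated 5 min at 37 °C with compound across seven concentrations (10 down to 0.156). Aggregation was started with ADP (20, final) and followed by light transmission at 626 nm for 15 min at 37 °C. Duplicate concentration-response data were read at the 15-min end-point. IC50 was divided by the IC50 of AZD-6140 run on the same plate.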

Series [11] deals with T1, P2Y purinoceptor 12. The series can be described thus: Ratio of compound IC50 to thienopyrimidine IC50 for P2Y12 receptor in human platelet rich plasma assessed as inhibition of ADP-induced platelet aggregation by light transmission aggregometry. In short, it runs like this:
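Human platelet-rich plasma was pre-incubated 5 min at 37 °C with compound across seven concentrations (10 down to 0.156). Aggregation was started with ADP (20, final) and followed by light transmission at 626 nm for 15 min at 37 °C. Duplicate concentration-response data were read at the 15-min end-point. IC50 was divided by the IC50 of the thienopyrimidine reference run on the same plate.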

Series [12] in a line: Oral bioavailability in Sprague-Dawley rat at 5 mg/kg. The series is classed as ADME, organism-based. The conditions noted are these: in vivo.

T1 sequence (Q9H244 whole entry): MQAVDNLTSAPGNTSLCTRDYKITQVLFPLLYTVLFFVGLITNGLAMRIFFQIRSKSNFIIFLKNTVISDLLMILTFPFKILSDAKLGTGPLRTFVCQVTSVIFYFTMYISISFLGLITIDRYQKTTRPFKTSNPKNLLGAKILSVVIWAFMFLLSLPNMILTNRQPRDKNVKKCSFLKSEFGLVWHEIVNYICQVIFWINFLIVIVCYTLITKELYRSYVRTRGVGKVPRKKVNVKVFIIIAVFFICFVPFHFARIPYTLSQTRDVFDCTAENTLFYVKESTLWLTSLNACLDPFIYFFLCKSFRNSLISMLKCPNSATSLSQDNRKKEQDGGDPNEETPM
Sequence of CYP2D6 (P10635 whole entry, canonical isoform): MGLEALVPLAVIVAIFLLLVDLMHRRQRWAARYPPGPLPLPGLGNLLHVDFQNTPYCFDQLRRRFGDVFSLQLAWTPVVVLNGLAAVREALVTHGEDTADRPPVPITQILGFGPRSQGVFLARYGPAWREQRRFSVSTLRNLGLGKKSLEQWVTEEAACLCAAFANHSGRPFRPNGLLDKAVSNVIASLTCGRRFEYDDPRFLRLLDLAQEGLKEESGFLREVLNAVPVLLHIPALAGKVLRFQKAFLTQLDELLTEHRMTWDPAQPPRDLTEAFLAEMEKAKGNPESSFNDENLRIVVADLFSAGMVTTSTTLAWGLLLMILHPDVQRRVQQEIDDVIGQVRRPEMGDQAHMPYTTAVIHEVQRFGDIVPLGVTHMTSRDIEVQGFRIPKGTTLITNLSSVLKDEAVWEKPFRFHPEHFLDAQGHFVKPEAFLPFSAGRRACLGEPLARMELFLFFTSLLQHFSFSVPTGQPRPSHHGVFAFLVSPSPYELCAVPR
Sequence of CYP2C9 (P11712 whole entry): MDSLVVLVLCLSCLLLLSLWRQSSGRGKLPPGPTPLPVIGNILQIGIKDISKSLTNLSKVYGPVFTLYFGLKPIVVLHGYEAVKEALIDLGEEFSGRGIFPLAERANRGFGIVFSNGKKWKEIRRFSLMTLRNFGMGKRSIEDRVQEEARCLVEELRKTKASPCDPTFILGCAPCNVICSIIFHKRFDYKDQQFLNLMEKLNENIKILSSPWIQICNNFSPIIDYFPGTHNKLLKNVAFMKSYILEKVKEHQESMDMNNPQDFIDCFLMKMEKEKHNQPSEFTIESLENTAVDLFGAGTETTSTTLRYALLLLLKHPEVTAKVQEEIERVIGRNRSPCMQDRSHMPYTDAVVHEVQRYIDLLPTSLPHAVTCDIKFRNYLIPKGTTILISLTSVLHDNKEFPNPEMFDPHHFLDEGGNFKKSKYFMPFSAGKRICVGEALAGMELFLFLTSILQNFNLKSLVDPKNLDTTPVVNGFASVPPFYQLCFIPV
Sequence of hERG (KCNH2) (Q12809 whole entry): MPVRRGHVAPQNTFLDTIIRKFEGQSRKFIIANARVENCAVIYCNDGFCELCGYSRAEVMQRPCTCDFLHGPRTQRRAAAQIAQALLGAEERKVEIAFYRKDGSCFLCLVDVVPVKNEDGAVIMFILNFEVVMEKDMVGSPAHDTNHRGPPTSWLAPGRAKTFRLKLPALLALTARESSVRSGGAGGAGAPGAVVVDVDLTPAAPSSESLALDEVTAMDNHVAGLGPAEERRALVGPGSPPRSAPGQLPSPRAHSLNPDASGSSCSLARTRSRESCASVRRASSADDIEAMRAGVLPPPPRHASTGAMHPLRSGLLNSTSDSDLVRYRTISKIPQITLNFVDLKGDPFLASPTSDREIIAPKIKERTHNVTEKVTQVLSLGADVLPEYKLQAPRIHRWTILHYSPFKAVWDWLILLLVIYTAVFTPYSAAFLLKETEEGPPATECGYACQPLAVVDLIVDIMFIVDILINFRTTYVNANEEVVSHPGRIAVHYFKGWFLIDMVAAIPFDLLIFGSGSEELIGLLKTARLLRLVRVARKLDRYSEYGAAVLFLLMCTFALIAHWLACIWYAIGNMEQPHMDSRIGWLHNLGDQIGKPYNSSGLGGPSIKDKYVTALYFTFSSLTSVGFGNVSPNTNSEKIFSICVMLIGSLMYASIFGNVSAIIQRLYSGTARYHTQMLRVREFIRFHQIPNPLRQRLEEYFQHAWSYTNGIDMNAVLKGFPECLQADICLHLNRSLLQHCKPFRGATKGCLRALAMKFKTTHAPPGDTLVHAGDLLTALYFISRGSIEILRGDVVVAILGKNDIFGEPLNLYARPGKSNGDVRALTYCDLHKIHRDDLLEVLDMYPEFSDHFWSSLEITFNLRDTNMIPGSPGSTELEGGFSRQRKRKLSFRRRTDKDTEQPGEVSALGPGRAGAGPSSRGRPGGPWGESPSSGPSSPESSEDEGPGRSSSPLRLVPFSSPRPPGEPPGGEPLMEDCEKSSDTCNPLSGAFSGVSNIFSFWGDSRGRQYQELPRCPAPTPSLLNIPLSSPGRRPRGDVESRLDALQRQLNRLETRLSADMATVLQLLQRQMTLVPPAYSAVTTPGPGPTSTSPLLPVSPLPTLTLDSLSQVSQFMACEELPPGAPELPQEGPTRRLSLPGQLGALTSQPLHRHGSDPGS
Sequence of CYP3A4 (P08684 whole entry): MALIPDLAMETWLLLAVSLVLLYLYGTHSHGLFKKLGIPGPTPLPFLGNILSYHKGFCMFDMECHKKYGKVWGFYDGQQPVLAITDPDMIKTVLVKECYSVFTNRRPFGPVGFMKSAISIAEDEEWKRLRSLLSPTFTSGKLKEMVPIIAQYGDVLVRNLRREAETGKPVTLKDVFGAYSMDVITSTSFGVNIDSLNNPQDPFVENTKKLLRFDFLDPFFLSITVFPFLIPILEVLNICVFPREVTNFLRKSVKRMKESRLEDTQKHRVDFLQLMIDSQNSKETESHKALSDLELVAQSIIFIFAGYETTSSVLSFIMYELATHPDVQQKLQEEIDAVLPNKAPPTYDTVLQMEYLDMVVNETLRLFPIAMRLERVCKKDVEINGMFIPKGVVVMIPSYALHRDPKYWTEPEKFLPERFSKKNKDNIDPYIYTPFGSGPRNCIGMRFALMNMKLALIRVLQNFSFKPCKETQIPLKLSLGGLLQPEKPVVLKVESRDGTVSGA

By Ki is commonly meant the dissociation constant of the complex between target and ligand, obtained from inhibition or displacement. As for `CCCCCOC(=O)N1CCN(C(=O)[C@H](CCC(=O)O)NC(=O)c2cc(SC(C)(C)C)nc(-c3ccccc3)n2)CC1`, the Ki on P2Y purinoceptor 12 [1] amounted to 42 nM. In addition, on P2Y purinoceptor 12 [2], the outcome was inactive. Further, the fold change (FC) in [3] and in series [4] was over 340 throughout.
Take `CCCCCOC(=O)N1CCN(C(=O)[C@H](CCC(=O)O)NC(=O)c2cc(SCC(F)(F)F)nc(-c3ccccc3)n2)CC1`: the Ki at P2Y purinoceptor 12 [1] is 22 nM. Also, on P2Y purinoceptor 12 [2], the outcome was inactive. In addition, the fold change (FC) in series [3] and in series [4] was over 340 in each case.
For the compound `CCCCCOC(=O)N1CCN(C(=O)[C@H](CCC(=O)O)NC(=O)c2cc(SC3CCCC3)nc(-c3ccccc3)n2)CC1`, the inhibition constant Ki at P2Y purinoceptor 12 [1] came to 17 nM. In addition, the result on P2Y purinoceptor 12 [2] was inactive. The fold change (FC) in series [3] and in series [4] was over 340 in each case.
On to `CCCCCOC(=O)N1CCN(C(=O)[C@H](CCC(=O)O)NC(=O)c2cc(SCCO)nc(-c3ccccc3)n2)CC1`, for which, on P2Y purinoceptor 12 [1], the Ki was 4.5 nM. For the same compound, the outcome at P2Y purinoceptor 12 [2] was inactive. In addition, the fold change (FC) in series [3] and in series [4] was over 340 each time.
In the case of `CCCCCOC(=O)N1CCN(C(=O)[C@H](CCC(=O)O)NC(=O)c2cc(SC3CCCCC3)nc(-c3ccccc3)n2)CC1`, the Ki on P2Y purinoceptor 12 [1] came out at 70 nM. Moreover, the result at P2Y purinoceptor 12 [2] was inactive. Also, the fold change (FC) in [3] and in [4] was over 340 in each case.
As a reminder, the inhibition is the change of the read-out against control, counted positive when it falls. As usually defined, the half-life is how long it takes for the measured level to halve. A lower half-life goes with fast loss. By bioavailability is commonly meant dose-corrected exposure relative to a reference, in per cent. Higher therefore signals much systemic uptake. `CCCCCOC(=O)N1CCN(C(=O)[C@H](CCC(=O)O)NC(=O)c2cc(N3CCC(C(=O)NCC)CC3)nc(-c3ccccc3)n2)CC1` had a clearance in series [5] of 8 mL/min/kg. For the same compound, the Vd in series [6] stood at 0.2 L/kg. The inhibition at 0.5 h, 3 µM on CYP2D6, at CYP2C9, at CYP3A4 and against CYP1A2 was under 25% each time. The Stability with Liver microsomes [7] and in the series with Liver microsomes [8] was over 80% each time. Besides, the Ki on P2Y purinoceptor 12 [1] is 0.6 nM. Also, the fold change (FC) in series [3] and in [4] was over 340 each time. Moreover, on hERG (KCNH2), the inhibition at 2 h, 10 µM was under 25%. In series [9], the half-life came to 18 min. Besides, the figures for the Ratio IC50 at P2Y purinoceptor 12 [10] and on P2Y purinoceptor 12 [11] were 1.5 and 0.2, respectively. Besides, in series [12], the bioavailability is 8%.

Values taken from ChEMBL document CHEMBL1156077, “Piperazinyl-glutamate-pyrimidines as potent P2Y12 antagonists for inhibition of platelet aggregation” (Bioorg Med Chem Lett, 2009).
